MT stabilizer = microtubule stabilizers in HeLa cells, primary screen, imaging, high-content imaging; HeLa tubulin immunostaining HCS, 24 h; share of cells brighter than vehicle mean+2SD; % tubulin-high responders, % at 10 µM; 200,000 compounds, 0.83% hits;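 active = plate Z-score above 3 for both tubulin-high and condensed-nucleus cell shares, with cell loss under 80%, at 10 µM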;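 also: anti alpha tubulin signal scored within the nucleus-defined area of each cell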
IEC-6 tox = cytotoxicity in IEC-6 intestinal epithelial cells, primary screen, cytotoxicity control for KLF5 inhibitor project, cell-based, luminescence. 290,000 compounds, 0.78% hits. AID 1825, 2009. inhibition, % at 5 µM. IEC-6 cytotoxicity, luminescence viability;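 also: 0% = plate median of test compound wells and 100% = cytotoxic reference compound wells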
Ba/F3 V617F tox = reduced viability of JAK2V617F-dependent Ba/F3 cells, primary screen, JAK2V617F inhibitor project, cell-based, Ba/F3 EpoR-JAK2V617F, luminescence. inhibition, % at 5.6 µM. ATP luminescence. 220,000 compounds, 1.1% hits. AID 1446, 2008;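 active = inhibition above the campaign mean plus 3 SD over all tested compounds, cut at about 24% in these data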;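 also: cytokine-independent growth of Ba/F3 cells driven by EpoR plus mutant JAK2; 0% = DMSO-treated cells and 100% = JAK inhibitor I control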
BaF3 tox = parental Ba/F3 cell viability inhibition, counter-screen for JAK2V617F inhibitor project, murine pro-B, CellTiter-Glo luminescence | CellTiter-Glo ATP luminescence | 220,000 compounds, 1.1% hits | inhibition, % at 5.6 µM;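 active = inhibition above a per-campaign cutoff, the mean inhibition of all tested compounds plus 3 SD, cut at about 27% in these data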;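 also: 0% = DMSO wells and 100% = JAK Inhibitor I control wells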
APP 5UTR inh = inhibitors of APP translation via 5'UTR reporter, primary screen, APP 5'UTR luciferase, SH-SY5Y cells; inhibition, % at 2 µM; AID 1285, 2008; SH-SY5Y APP 5'UTR-luciferase reporter, luminescence; 190,000 compounds, 0.82% hits;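 active = inhibition above a set limit, derived from the sample mean plus 3 SD, cut at about 45% in these data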
b-catenin transl = modulators of beta-catenin nuclear translocation, primary screen, imaging, HeLa cells, immunofluorescence, high-content | nuclear translocation activity, % at 5 µM | 190,000 compounds, 0.3% hits | AID 1665, 2009;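 active = nuclear translocation activity above 50% at 5 µM, with a well cell count of 50 or more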;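 also: per-cell ratio of nuclear to cytoplasmic median beta-catenin stain intensity; plate controls were DMSO negative control for no effect and GSK-3 inhibitor IX positive control for full effect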
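Assay system: human HeLa cells, native beta-catenin; doses: 5 µM primary, 0.02–20 µM confirmation; incubation: compound treatment 24 h, 37°C, 5% CO2; technique: fluorescence imaging of beta-catenin antibody stain plus DAPI; measure: % activation, nuclear-to-cytoplasmic median beta-catenin signal ratio per cell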
IEC-6 tox confirm = cytotoxic compounds in IEC-6 epithelial cells, confirmation, cytotoxicity control, cell-based, luminescence | shares compounds with IEC-6 tox | IEC-6 rat intestinal epithelial viability | inhibition, % at 5 µM | 1,900 compounds, 63% hits | AID 1907, 2009;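 also: 0% = vehicle and 100% = reference cytotoxic drug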
The depositor's hits bear a star; nt = no result shown. A selection: hits, their analogues and other compounds. The true share with any hit is near 2.2%. Rule as the data show it, unless noted: active = inhibition above about 22%; inactive = the rest.

SMILES	MT stabilizer	IEC-6 tox	Ba/F3 V617F tox	BaF3 tox	APP 5UTR inh	b-catenin transl	IEC-6 tox confirm
COc1ccc(Nc2c3c(nc4ccccc24)CCC3)cc1	nt	11.5	nt	nt	nt	nt	nt
CCc1ccc(OC)c(S(=O)(=O)Nc2ccc(Cc3ccncc3)cc2)c1	nt	25.1*	nt	nt	nt	nt	12.9
OC(CNCc1cccnc1)COc1ccc2ccccc2c1 (centres undefined)	nt	3.5	nt	nt	nt	nt	nt
Cc1ccc(NC(=O)CN(C)C(=O)COC(=O)CCS(=O)(=O)c2ccc(C)cc2)cc1	nt	-6.7	nt	nt	nt	nt	nt
O=C(NCc1ccccc1)c1cnc(Cl)c(Cl)c1	nt	4.0	nt	nt	nt	nt	nt
CCOc1ccc(C2=Nc3ccc(Br)cc3C(c3ccc(N4CCOCC4)cc3)=NN2)cc1	10.9	4.4	-1.5	-0.6	-30.4	1.0	nt
C#CCN1C(=O)C2(OCCO2)c2ccccc21	nt	3.1	nt	nt	nt	nt	nt
O=C1C(Cl)=C(NCc2cccnc2)C(=O)c2ccccc21	nt	99.3*	nt	nt	nt	nt	57.0*
Cc1cccc(NC(=O)CSCC(=O)Nc2cc(Cl)ccc2N2CCN(C)CC2)c1	nt	3.1	nt	nt	nt	nt	nt
CC(Nc1ncnc2ccccc12)c1ccccc1 (centres undefined)	nt	28.1*	nt	nt	nt	nt	27.2*
Cc1nnc(NC(=O)c2nc(S(=O)(=O)Cc3ccccc3)ncc2Cl)s1	nt	33.7*	nt	nt	nt	nt	-3.8
CCn1c(SCC(=O)Nc2cccc(C)c2)nc2ccccc2c1=O	nt	22.1*	nt	nt	nt	nt	7.2
COc1ccc(OC)c(NC(=O)c2nc(S(=O)(=O)Cc3ccccc3)ncc2Cl)c1	nt	75.1*	nt	nt	nt	nt	6.0
O=C(Nc1ccccc1N1CCCC1)c1ccc([N+](=O)[O-])o1	nt	65.8*	nt	nt	nt	nt	16.7
CCC(CC)C(=O)Nc1nnc(S(=O)(=O)Nc2ccccc2C)s1	nt	-0.9	nt	nt	nt	nt	nt
COc1ccc(CN2CCC(n3nccc3NC(=O)CCOc3ccccc3)CC2)cc1C	nt	-10.5	nt	nt	nt	nt	nt
Cc1cccc(CS(=O)(=O)c2ncc(Cl)c(C(=O)Nc3c(C)cccc3C)n2)c1	nt	35.0*	nt	nt	nt	nt	11.2
Cc1ccc(C(C)C)c(OCC(=O)NS(=O)(=O)c2ccc(Cl)cc2)c1	nt	-6.3	nt	nt	nt	nt	nt
CN(C)S(=O)(=O)c1ccc(Cl)c(NC(=O)CSc2nc3c(cc2C#N)C(=O)CC(C)(C)C3)c1	3.7	-1.8	-0.6	0.5	11.6	nt	nt
N#C/C(=C\c1ccc[nH]1)C(=O)Nc1ccccc1[N+](=O)[O-]	nt	-6.0	nt	nt	nt	nt	nt
COc1ccc(/C=N/NC(=O)c2[nH]c3ccc(Br)cc3c2-c2ccccc2)cc1	13.7*	73.3*	96.0*	92.6*	96.7*	42.4	83.0*
CC(C)c1ccc2nc(SCC(=O)NCC3CCCO3)c(C#N)cc2c1 (centres undefined)	nt	-2.5	nt	nt	nt	nt	nt
Nc1ccc2nc(-c3ccc(Cl)cc3)[nH]c2c1	7.4	nt	nt	nt	-60.6	nt	nt
CCOc1cc(CNc2ccc3c(c2)OCCO3)cc(Br)c1OC	14.4	82.3*	71.7*	73.2*	93.7*	142.7*	60.5*
CCCCC(=O)NC(c1ccc(N(C)C)cc1)c1ccc2cccnc2c1O (centres undefined)	nt	62.2*	nt	nt	nt	nt	85.9*
SMILES	MT stabilizer	IEC-6 tox	Ba/F3 V617F tox	BaF3 tox	APP 5UTR inh	b-catenin transl	IEC-6 tox confirm
CN1/C(=C/C=C(C#N)C#N)C(C)(C)c2ccccc21	3.1	-0.8	-2.9	0.0	-5.6	-0.6	nt
Cc1ccc2oc(C(=O)NCc3ncc(C)[nH]3)c(C)c2c1	nt	33.8*	nt	nt	nt	nt	21.0
COC(=O)c1ccc(C)c(NS(=O)(=O)c2ccc3c(c2)OCCO3)c1	21.0*	80.0*	74.8*	54.7*	92.8*	7.0	53.7*
C#Cc1cccc(NC(=O)c2ccc3c(c2)C(=O)N(Cc2cccnc2)C3=O)c1	nt	3.9	nt	nt	nt	nt	nt
COC(=O)c1ccc(C)c(NS(=O)(=O)c2ccc(OC)cc2)c1	23.7*	87.3*	79.7*	75.0*	93.8*	nt	59.3*
O=C(N/N=C/c1ccc(O)cc1)c1cccc(C(F)(F)F)c1	2.5	1.5	-0.8	4.5	7.8	1.0	nt
CN(CC(=O)Nc1cccc(F)c1)C(=O)COc1cccc2c1OC(C)(C)C2	nt	-5.0	nt	nt	nt	nt	nt
COc1cc(C(=O)NCC2(N(C)C)CCCCC2)ccc1OCc1ccccc1	nt	0.3	nt	nt	nt	nt	nt
Cc1ccc(/C=N/NC(=O)c2cc(-c3ccncc3)nc3ccccc23)o1	nt	65.2*	nt	nt	nt	nt	45.3*
CC(C)(C)c1ccc(-c2cn(-c3ccc(Br)cc3)c3[n+]2CCCS3)cc1	2.6	50.4*	100.2*	84.1*	5.9	-2.6	50.7*
CCN1C(=O)C(O)(C2COC(C)(C)CC2=O)c2cc(Br)ccc21 (centres undefined)	1.5	83.9*	22.3	32.9*	4.8	nt	0.7
O=C(Nc1ccc(N2CCN(Cc3ccccc3F)CC2)cc1)c1ccc([N+](=O)[O-])o1	nt	71.8*	nt	nt	nt	nt	32.5*
O=C(Nc1cc(-c2nc3ncccc3o2)ccc1Cl)c1ccc([N+](=O)[O-])o1	nt	93.2*	nt	nt	nt	nt	30.5*
O=C1C2C3C=CC(CC3)C2C(=O)N1c1ccc2c(c1)OCO2 (centres undefined)	4.7	-2.7	0.4	2.3	10.8	-2.0	nt
c1ccc(CCCCNCC2COc3ccccc3O2)cc1 (centres undefined)	11.3	-2.7	-0.7	6.1	-20.0	1.6	nt
CSc1ccccc1OCc1cc(C(=O)NC2CCOC(C)(C)C2)no1 (centres undefined)	nt	2.4	nt	nt	nt	nt	nt
Cc1cc(C)c(S(=O)(=O)Nc2ccc3c4c(cccc24)CC3)c(C)c1	15.1	89.3*	76.7*	79.4*	95.2*	0.3	56.1*
Cc1ccc(S(=O)(=O)c2nc(-c3ccccc3Br)oc2N(C)C)cc1	nt	2.0	nt	nt	nt	nt	nt
O=C(c1ccc(Cl)cc1)C(CN1CCCCC1)c1ccccc1 (centres undefined)	nt	22.4*	nt	nt	nt	nt	20.0
O=C(CN1C(=O)c2cccnc2Oc2ccc(Cl)cc21)NCCCc1ccccc1	nt	-1.1	nt	nt	nt	nt	nt
CC(=O)N(CCc1ccccc1)Cc1cc2ccc(C)c(C)c2[nH]c1=O	nt	-4.9	nt	nt	nt	nt	nt
CC(C)NC(=S)N/N=C/c1cc(Br)ccc1O	2.5	94.5*	-6.1	2.8	-9.8	-1.7	0.5
C#CC(=O)N(c1cc(OC)ccc1OC)C(C(=O)NC1CCCC1)c1cccs1 (centres undefined)	3.4	101.2*	102.3*	103.5*	11.2	46.1	94.9*
O=C(N/N=C1\CC2CC=CC12)c1ccccc1Cl (centres undefined)	6.8	3.5	0.7	3.0	-8.4	0.6	nt
Nc1c2ccccc2nc2ccccc12	nt	38.4*	61.4*	36.0*	nt	3.7	56.0*
Cc1cc(NC(=O)c2cccs2)n(-c2nc3ccccc3[nH]2)n1	2.8	-9.3	-1.4	6.7	9.7	0.2	nt

Compound activity from PubChem.
